# From ChEMBL document CHEMBL5724801, “EUbOPEN Chemogenomics Library - Multiplex” (2024)
# Several values for one entry are separate records, joined by “and”; a condition that tells them apart may be missing. Identical values can stand only once.
# Assays:
# HEK-293T = assay: Multiplex assay against HEK293T; assay type: toxicity, cell-based; settings: human
# Summary of the method: (§1)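 Imaging took place on a CQ1 microscope at 37°C and 5% CO2 once compound had been added to live cells stained at seeding with Hoechst33342, BioTracker Green Microtubule Cytoskeleton Dye, MitoTracker Red and Annexin V Alexa Fluor 680. CellPathfinder machine-learning gating classed cells as Hoechst high-intensity objects or normal cells, classed normal cells as having healthy, pyknosed or fragmented nuclei, and classed pyknosed cells as mitotic or apoptotic. Tubulin, mitochondrial-mass and membrane-permeability phenotypes are per cents of the healthy-nucleus cells.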
# Fibroblast = assay: Multiplex assay against human fibroblast; assay type: toxicity, cell-based; summary of the method: as §1
# [1] = 12 h, 1 µM, compound concentration 1 uM
# [2] = 12 h, 10 µM, compound concentration 10 uM
# [3] = 24 h, 1 µM, compound concentration 1 uM
# [4] = 24 h, 10 µM, compound concentration 10 uM
# [5] = 48 h, 1 µM, compound concentration 1 uM
# [6] = 48 h, 10 µM, compound concentration 10 uM
smiles,measurement,setting,value
O=C(NCCNCC(O)COc1ccc(O)cc1)N1CCOCC1.O=C(NCCNCC(O)COc1ccc(O)cc1)N1CCOCC1.O=C(O)/C=C/C(=O)O (configuration not stated) [XAMOTEROL FUMARATE],Population Apoptotic (%),HEK-293T; [1],39% and 60%
same,Population Fragmented Nuclei (%),HEK-293T; [1],5%
same,Population Healthy Nuclei (%),HEK-293T; [1],79% and 76%
same,Population Hoechst High Intensity Objects (%),HEK-293T; [1],4% and 14%
same,Population Membrane Permeable-Phenotype (%),HEK-293T; [1],0%
same,Population Mitochondria Different-Phenotype (%),HEK-293T; [1],39% and 57%
same,Population Mitotic Cells (%),HEK-293T; [1],60% and 39%
same,Population Normal (%),HEK-293T; [1],95% and 85%
same,Population Pyknosed Nuclei (%),HEK-293T; [1],14% and 17%
same,Population Tubulin-Different-Phenotype (%),HEK-293T; [1],26% and 21%
same,Total Cell Count,HEK-293T; [1],339 and 271
same,Population Apoptotic (%),HEK-293T; [2],35% and 29%
same,Population Fragmented Nuclei (%),HEK-293T; [2],7% and 4%
same,Population Healthy Nuclei (%),HEK-293T; [2],83% and 86%
same,Population Hoechst High Intensity Objects (%),HEK-293T; [2],6% and 5%
same,Population Membrane Permeable-Phenotype (%),HEK-293T; [2],0%
same,Population Mitochondria Different-Phenotype (%),HEK-293T; [2],39% and 62%
same,Population Mitotic Cells (%),HEK-293T; [2],65% and 70%
same,Population Normal (%),HEK-293T; [2],93% and 94%
same,Population Pyknosed Nuclei (%),HEK-293T; [2],8% and 9%
same,Population Tubulin-Different-Phenotype (%),HEK-293T; [2],19% and 23%
same,Total Cell Count,HEK-293T; [2],499 and 406
same,Population Apoptotic (%),HEK-293T; [3],26% and 45%
same,Population Fragmented Nuclei (%),HEK-293T; [3],8% and 9%
same,Population Healthy Nuclei (%),HEK-293T; [3],78% and 80%
same,Population Hoechst High Intensity Objects (%),HEK-293T; [3],6% and 13%
same,Population Membrane Permeable-Phenotype (%),HEK-293T; [3],0%
same,Population Mitochondria Different-Phenotype (%),HEK-293T; [3],18% and 38%
same,Population Mitotic Cells (%),HEK-293T; [3],73% and 54%
same,Population Normal (%),HEK-293T; [3],93% and 86%
same,Population Pyknosed Nuclei (%),HEK-293T; [3],12% and 10%
same,Population Tubulin-Different-Phenotype (%),HEK-293T; [3],17% and 15%
same,Total Cell Count,HEK-293T; [3],475 and 366
same,Population Apoptotic (%),HEK-293T; [4],21% and 33%
same,Population Fragmented Nuclei (%),HEK-293T; [4],9% and 7%
same,Population Healthy Nuclei (%),HEK-293T; [4],79% and 85%
same,Population Hoechst High Intensity Objects (%),HEK-293T; [4],5% and 4%
same,Population Membrane Permeable-Phenotype (%),HEK-293T; [4],0%
same,Population Mitochondria Different-Phenotype (%),HEK-293T; [4],25% and 42%
same,Population Mitotic Cells (%),HEK-293T; [4],78% and 66%
same,Population Normal (%),HEK-293T; [4],94% and 95%
same,Population Pyknosed Nuclei (%),HEK-293T; [4],11% and 7%
same,Population Tubulin-Different-Phenotype (%),HEK-293T; [4],12% and 17%
same,Total Cell Count,HEK-293T; [4],632 and 542
same,Population Apoptotic (%),HEK-293T; [5],21% and 41%
same,Population Fragmented Nuclei (%),HEK-293T; [5],14% and 11%
same,Population Healthy Nuclei (%),HEK-293T; [5],77% and 81%
same,Population Hoechst High Intensity Objects (%),HEK-293T; [5],2% and 4%
same,Population Membrane Permeable-Phenotype (%),HEK-293T; [5],2% and 0%
same,Population Mitochondria Different-Phenotype (%),HEK-293T; [5],11% and 18%
same,Population Mitotic Cells (%),HEK-293T; [5],78% and 58%
same,Population Normal (%),HEK-293T; [5],97% and 95%
same,Population Pyknosed Nuclei (%),HEK-293T; [5],7% and 6%
same,Population Tubulin-Different-Phenotype (%),HEK-293T; [5],9% and 10%
same,Total Cell Count,HEK-293T; [5],918 and 526
same,Population Apoptotic (%),HEK-293T; [6],17% and 25%
same,Population Fragmented Nuclei (%),HEK-293T; [6],15% and 16%
same,Population Healthy Nuclei (%),HEK-293T; [6],79% and 77%
same,Population Hoechst High Intensity Objects (%),HEK-293T; [6],0% and 2%
same,Population Membrane Permeable-Phenotype (%),HEK-293T; [6],1% and 0%
same,Population Mitochondria Different-Phenotype (%),HEK-293T; [6],13% and 16%
same,Population Mitotic Cells (%),HEK-293T; [6],82% and 74%
same,Population Normal (%),HEK-293T; [6],99% and 97%
same,Population Pyknosed Nuclei (%),HEK-293T; [6],5%
same,Population Tubulin-Different-Phenotype (%),HEK-293T; [6],6% and 10%
same,Total Cell Count,HEK-293T; [6],1116 and 827
same,Population Apoptotic (%),Fibroblast; [1],63% and 43%
same,Population Fragmented Nuclei (%),Fibroblast; [1],15% and 23%
same,Population Healthy Nuclei (%),Fibroblast; [1],67% and 53%
same,Population Hoechst High Intensity Objects (%),Fibroblast; [1],2% and 4%
same,Population Mitochondria Different-Phenotype (%),Fibroblast; [1],4% and 7%
same,Population Mitotic Cells (%),Fibroblast; [1],36% and 56%
same,Population Normal (%),Fibroblast; [1],97% and 95%
same,Population Pyknosed Nuclei (%),Fibroblast; [1],17% and 23%
same,Population Tubulin-Different-Phenotype (%),Fibroblast; [1],24% and 55%
same,Total Cell Count,Fibroblast; [1],114 and 167
same,Population Apoptotic (%),Fibroblast; [2],30% and 17%
same,Population Fragmented Nuclei (%),Fibroblast; [2],21% and 30%
same,Population Healthy Nuclei (%),Fibroblast; [2],64% and 49%
same,Population Hoechst High Intensity Objects (%),Fibroblast; [2],4% and 5%
same,Population Membrane Permeable-Phenotype (%),Fibroblast; [2],2% and 4%
same,Population Mitochondria Different-Phenotype (%),Fibroblast; [2],5% and 11%
same,Population Mitotic Cells (%),Fibroblast; [2],70% and 82%
same,Population Normal (%),Fibroblast; [2],95% and 94%
same,Population Pyknosed Nuclei (%),Fibroblast; [2],14% and 20%
same,Population Tubulin-Different-Phenotype (%),Fibroblast; [2],32% and 43%
same,Total Cell Count,Fibroblast; [2],143 and 154
same,Population Apoptotic (%),Fibroblast; [3],68% and 50%
same,Population Fragmented Nuclei (%),Fibroblast; [3],20% and 28%
same,Population Healthy Nuclei (%),Fibroblast; [3],63% and 52%
same,Population Hoechst High Intensity Objects (%),Fibroblast; [3],1% and 2%
same,Population Mitochondria Different-Phenotype (%),Fibroblast; [3],2% and 6%
same,Population Mitotic Cells (%),Fibroblast; [3],31% and 50%
same,Population Normal (%),Fibroblast; [3],98% and 97%
same,Population Pyknosed Nuclei (%),Fibroblast; [3],15% and 19%
same,Population Tubulin-Different-Phenotype (%),Fibroblast; [3],25% and 63%
same,Total Cell Count,Fibroblast; [3],121 and 149
